The results in this text go back to ChEMBL document CHEMBL4414663, “Pyrazole-4-Carboxamide (YW2065): A Therapeutic Candidate for Colorectal Cancer via Dual Activities of Wnt/β-Catenin Signaling Inhibition and AMP-Activated Protein Kinase (AMPK) Activation” (J Med Chem, 2019).

Active and inactive are the calls of the source. The rule behind the calls is not given here.

The test system of data set [1] is SW-620. The data set is described as follows: Induction of apoptosis in human SW620 cells incubated for 48 hrs by AAD-7 and FITC-annexin-V staining based flow cytometry. The data set is classed as functional, cell-based. The procedure, abridged: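 Cells treated with a range of concentrations or DMSO for 48 h. Stained with FITC annexin V/7-AAD and analysed by flow cytometry.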
On the technique in general: Flow cytometry measures light scatter and fluorescence of single cells or particles in a stream.

The test system of data set [2] is SW480. The data set is described as follows: Inhibition of colony formation in human SW480 cells incubated for 14 days by crystal violet staining based assay. The data set is classed as functional, cell-based. An outline of the steps: (§1)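 SW480, SW620 or HT29 cells seeded at 300/well in 3 mL medium in 6-well plates with a concentration series of compound. After 14 days, fixed in 4% formaldehyde and stained with 0.5% crystal violet in 25% aqueous MeOH; colonies photographed.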

In data set [3] the test system is SW-620. In words: Induction of apoptosis in human SW620 cells assessed as late apoptotic cells level at 1 uM incubated for 48 hrs by AAD-7 and FITC-annexin-V staining based flow cytometry (reference value: 7.6%). Type of data set: functional.
A short description of data set [4]: Inhibition of Wnt/beta-Catenin signaling in human SW620 cells incubated for 24 hrs by TCF/LEF dual-luciferase reporter assay. The data set is classed as cell-based. The note with it: SW-620, 24 h. The procedure, abridged: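 SW480 or SW620 cells seeded at 200,000/well and transiently transfected 24 h later with TOPflash firefly luciferase plus pRLTK-Renilla using lipofectamine 2000. After 16 h the medium was replaced with compound at a range of concentrations, three replicates each. Dual firefly/Renilla luciferase read 24 h later.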
For orientation: Reporter assays use an easily measured gene product as a stand-in for the process of interest.

Data set [5] is described as follows: Toxicity in C57BL/6 mouse assessed as effect on body weight at 100 mg/kg/day, ip for 21 days. Type of data set: organism-based. The note with it: in vivo, 504 h.
Data set [6] addresses Serine/threonine-protein kinase PAK 3 (Homo sapiens) (UniProt O75914). In words: Inhibition of PAK3 (unknown origin) at 1000 nM relative to control. An outline of the steps: (§2)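 Single-concentration screen at 1000 nM against a 273-kinase panel, reported as percent inhibition.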
Data set [7] deals with Mus musculus. The data set is described as follows: Inhibition of Wnt/beta-Catenin signaling in nude mouse xenografted with human SW620 cells assessed as reduction in Axin-2 mRNA expression at 50 mg/kg, ip QD for 32 consecutive days by RT-PCR analysis. Type of data set: organism-based. The note with it: in vivo. The procedure, abridged:
(§3)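 Six-week-old nude mice implanted subcutaneously in the right flank with 2×10^6 SW620 cells. Randomized at mean tumor volume 100–200 mm³, n = 6/group. Dosed IP once daily for 32 days at 10 or 50 mg/kg, or vehicle (10% DMSO, 10% Kolliphor, 80% saline). Tumors collected at day 32; Axin-2, MMP-7 and S100A4 expression measured by RT-PCR.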
In general terms: In xenograft studies the graft and the host belong to different species.

The test system of data set [8] is Mus musculus. The data set is described as follows: Inhibition of Wnt/beta-Catenin signaling in nude mouse xenografted with human SW620 cells assessed as reduction in S100A4 mRNA expression at 50 mg/kg, ip QD for 32 consecutive days by RT-PCR analysis. The data set is classed as organism-based. The conditions noted are these: in vivo. An outline of the steps: as §3

In data set [9] the test system is SW480. The data set is described as follows: Growth inhibition of human SW480 cells at 50 uM by Cell-titer-fluor reagent based assay relative to control. The conditions noted are these: read-out: GI. Type of data set: functional.
Data set [10] concerns the target Serine/threonine-protein kinase Nek6 (Homo sapiens) (UniProt Q9HC98). The data set is described as follows: Inhibition of NEK6 (unknown origin) at 1000 nM relative to control. The procedure, abridged: as §2
Data set [11] relates to SW-620. In words: Antitumor activity against human SW620 cells xenografted in nude mouse assessed as reduction in tumor volume at 50 mg/kg, ip QD for 32 consecutive days relative to control. The data set is classed as functional. Details: scale not given: the % may be the effect or the level left. An outline of the steps: (§4)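 Six-week-old nude mice injected subcutaneously with 2×10^6 SW620 cells. Randomised at mean tumor volume 100–200 mm³ (n=6/group). Given 10 or 50 mg/kg ip daily for 32 consecutive days; vehicle 10% DMSO, 10% Kolliphor, 80% saline. Tumor volume measured every other day. Tumors weighed after euthanasia at day 32. t test against vehicle.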

In data set [12] the test system is SW-620. The data set is described as follows: Antitumor activity against human SW620 cells xenografted in nude mouse assessed as reduction in tumor volume at 10 mg/kg, ip QD for 32 consecutive days. Type of data set: functional, organism-based. An outline of the steps:
as §4

Data set [13] has as its system Mus musculus. The data set is described as follows: Activation of AMPK in nude mouse xenografted with human SW620 cells assessed as increase in ACC phosphorylation at 50 mg/kg, ip QD for 32 consecutive days by Western blot analysis. Type of data set: functional, organism-based. The procedure, abridged:
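Nude mice carried subcutaneous SW620 xenografts (2×10^6 cells, right flank). Dosing began once mean tumor volume reached 100–200 mm³: 50 mg/kg ip once daily for 32 days, vehicle 10% DMSO/10% Kolliphor/80% saline. Tumors taken at day 32 and lysed in RIPA with protease inhibitors. Western blot with 20 µL of 2 mg/mL lysate on 7.5% SDS-PAGE, probed for pAMPK/AMPK or pACC/ACC, ECL detection.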

For data set [14], the system named is SW-620. The data set is described as follows: Induction of apoptosis in human SW620 cells assessed as viable cells level at 3 uM incubated for 48 hrs by AAD-7 and FITC-annexin-V staining based flow cytometry (reference value: 73.8%). Type of data set: functional.
Data set [15] can be described thus: Tmax in C57BL/6J mouse at 5 mg/kg, po by UPLC-MS analysis. Type of data set: ADME, organism-based. The note with it: in vivo. An outline of the steps:
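Male C57BL/6J mice, 2–3 months old, 23–26 g. Single 5 mg/kg dose in 5% Kolliphor in saline, IV (n = 3) or oral gavage (n = 5). Tail-vein blood taken at 0.25, 0.5, 1, 4, 8 and 12 h and centrifuged to plasma. Analysed by LC-MS/MS (QTRAP 4000, C18 column); parameters from non-compartmental analysis.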

The species entered for a further data set is Homo sapiens. In words: Inhibition of Wnt/beta-Catenin signaling in human SW620 cells assessed as reduction in MMP7 mRNA expression at 10 uM incubated for 24 hrs by real-time PCR analysis. The data set is classed as cell-based. The procedure, abridged:
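SW620 cells (RPMI 1640, 10% FBS) in 6-well plates, incubated 24 h, then treated with compound at several concentrations, three replicates each, for 24 h. Total RNA isolated with Trizol/phenol-chloroform; 2 µg reverse transcribed; Wnt target gene mRNA quantified by PCR.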

For data set [16], the system named is SW-620. In words: Induction of apoptosis in human SW620 cells assessed as early apoptotic cells level at 1 uM incubated for 48 hrs by AAD-7 and FITC-annexin-V staining based flow cytometry (reference value: 18.6%). Type of data set: functional.
Data set [17] is described as follows: Toxicity in C57BL/6 mouse assessed as effect on glucose level at 100 mg/kg/day, ip for 21 days. Type of data set: organism-based. The note with it: in vivo, 504 h.
The target in data set [18] is Maternal embryonic leucine zipper kinase (Homo sapiens) (UniProt Q14680). In words: Inhibition of MELK (unknown origin) at 1000 nM relative to control. The procedure, abridged:
as §2

For data set [19], the system named is HEK293. In words: Induction of Axin-1 protein expression in recombinant human Wnt-3a-induced Wnt-HEK293 cells at 1 uM by fluorescence microscopy. The data set is classed as functional, cell-based. The procedure, abridged:
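HEK293 cells treated at 1 µM, stained with anti-Axin-1 antibody and DAPI, imaged by fluorescence microscopy.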

Data set [20] addresses Mitogen-activated protein kinase kinase kinase kinase 4 (Homo sapiens) (UniProt O95819). The data set is described as follows: Inhibition of MAP4K4 (unknown origin) at 1000 nM relative to control. The procedure, abridged:
as §2

Data set [21] in a line: Toxicity in C57BL/6 mouse assessed as effect on total protein level at 100 mg/kg/day, ip for 21 days. The data set is classed as organism-based. The note with it: in vivo, 504 h.
The test system of the next data set is HT-29. In words: Inhibition of colony formation in human HT-29 cells incubated for 14 days by crystal violet staining based assay. Type of data set: functional, cell-based. An outline of the steps:
as §1

The subject of data set [22] is HEK293. The data set is described as follows: Induction of Axin-1 protein expression in recombinant human Wnt-3a-induced Wnt-HEK293 cells at 1 uM by Western blot analysis. Type of data set: functional, cell-based.

Serine/threonine-protein kinase Nek6 (Homo sapiens), sequence (Q9HC98 whole entry): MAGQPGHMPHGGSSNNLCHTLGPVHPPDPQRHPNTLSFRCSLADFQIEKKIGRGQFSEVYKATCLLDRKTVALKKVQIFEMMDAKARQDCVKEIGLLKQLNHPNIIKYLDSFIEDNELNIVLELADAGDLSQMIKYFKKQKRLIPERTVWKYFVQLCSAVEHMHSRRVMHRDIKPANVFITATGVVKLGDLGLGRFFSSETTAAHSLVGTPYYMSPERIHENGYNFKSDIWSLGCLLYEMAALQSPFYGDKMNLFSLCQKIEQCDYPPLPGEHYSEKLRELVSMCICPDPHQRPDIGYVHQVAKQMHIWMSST
Maternal embryonic leucine zipper kinase (Homo sapiens), sequence (Q14680 whole entry, looked up): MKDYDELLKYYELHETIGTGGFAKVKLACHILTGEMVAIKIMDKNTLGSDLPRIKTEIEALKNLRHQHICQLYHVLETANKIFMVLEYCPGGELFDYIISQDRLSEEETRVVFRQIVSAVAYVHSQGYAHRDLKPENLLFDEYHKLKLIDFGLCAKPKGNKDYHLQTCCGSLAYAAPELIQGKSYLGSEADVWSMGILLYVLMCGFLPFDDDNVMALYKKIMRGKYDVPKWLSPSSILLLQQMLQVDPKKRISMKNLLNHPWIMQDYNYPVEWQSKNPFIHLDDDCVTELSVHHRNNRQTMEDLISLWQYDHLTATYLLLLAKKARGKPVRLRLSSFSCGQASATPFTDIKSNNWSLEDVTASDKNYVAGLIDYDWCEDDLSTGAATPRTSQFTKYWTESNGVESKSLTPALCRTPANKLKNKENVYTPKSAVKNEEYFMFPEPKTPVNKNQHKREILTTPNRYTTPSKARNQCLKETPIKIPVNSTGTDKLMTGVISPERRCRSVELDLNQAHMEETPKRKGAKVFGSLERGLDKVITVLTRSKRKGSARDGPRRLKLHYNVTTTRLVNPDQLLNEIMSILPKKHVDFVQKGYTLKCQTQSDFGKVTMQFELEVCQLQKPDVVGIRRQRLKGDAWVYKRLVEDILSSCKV
Serine/threonine-protein kinase PAK 3 (Homo sapiens), sequence (O75914 whole entry, looked up): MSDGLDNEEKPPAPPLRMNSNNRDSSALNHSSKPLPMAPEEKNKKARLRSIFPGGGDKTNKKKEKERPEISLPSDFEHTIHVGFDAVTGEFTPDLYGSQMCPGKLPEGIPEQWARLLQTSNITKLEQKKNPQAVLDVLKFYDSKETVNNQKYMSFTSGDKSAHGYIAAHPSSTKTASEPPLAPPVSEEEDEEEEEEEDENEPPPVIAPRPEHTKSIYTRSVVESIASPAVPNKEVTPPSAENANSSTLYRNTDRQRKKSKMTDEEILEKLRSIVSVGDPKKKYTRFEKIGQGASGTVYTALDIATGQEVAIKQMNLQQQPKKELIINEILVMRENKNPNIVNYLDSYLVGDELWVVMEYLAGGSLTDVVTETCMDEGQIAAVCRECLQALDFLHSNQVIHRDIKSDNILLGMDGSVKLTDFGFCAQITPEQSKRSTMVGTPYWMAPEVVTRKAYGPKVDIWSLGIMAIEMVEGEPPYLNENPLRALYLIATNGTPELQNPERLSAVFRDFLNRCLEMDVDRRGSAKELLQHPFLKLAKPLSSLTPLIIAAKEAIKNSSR
Mitogen-activated protein kinase kinase kinase kinase 4 (Homo sapiens), sequence (O95819 2-1239 limits assumed): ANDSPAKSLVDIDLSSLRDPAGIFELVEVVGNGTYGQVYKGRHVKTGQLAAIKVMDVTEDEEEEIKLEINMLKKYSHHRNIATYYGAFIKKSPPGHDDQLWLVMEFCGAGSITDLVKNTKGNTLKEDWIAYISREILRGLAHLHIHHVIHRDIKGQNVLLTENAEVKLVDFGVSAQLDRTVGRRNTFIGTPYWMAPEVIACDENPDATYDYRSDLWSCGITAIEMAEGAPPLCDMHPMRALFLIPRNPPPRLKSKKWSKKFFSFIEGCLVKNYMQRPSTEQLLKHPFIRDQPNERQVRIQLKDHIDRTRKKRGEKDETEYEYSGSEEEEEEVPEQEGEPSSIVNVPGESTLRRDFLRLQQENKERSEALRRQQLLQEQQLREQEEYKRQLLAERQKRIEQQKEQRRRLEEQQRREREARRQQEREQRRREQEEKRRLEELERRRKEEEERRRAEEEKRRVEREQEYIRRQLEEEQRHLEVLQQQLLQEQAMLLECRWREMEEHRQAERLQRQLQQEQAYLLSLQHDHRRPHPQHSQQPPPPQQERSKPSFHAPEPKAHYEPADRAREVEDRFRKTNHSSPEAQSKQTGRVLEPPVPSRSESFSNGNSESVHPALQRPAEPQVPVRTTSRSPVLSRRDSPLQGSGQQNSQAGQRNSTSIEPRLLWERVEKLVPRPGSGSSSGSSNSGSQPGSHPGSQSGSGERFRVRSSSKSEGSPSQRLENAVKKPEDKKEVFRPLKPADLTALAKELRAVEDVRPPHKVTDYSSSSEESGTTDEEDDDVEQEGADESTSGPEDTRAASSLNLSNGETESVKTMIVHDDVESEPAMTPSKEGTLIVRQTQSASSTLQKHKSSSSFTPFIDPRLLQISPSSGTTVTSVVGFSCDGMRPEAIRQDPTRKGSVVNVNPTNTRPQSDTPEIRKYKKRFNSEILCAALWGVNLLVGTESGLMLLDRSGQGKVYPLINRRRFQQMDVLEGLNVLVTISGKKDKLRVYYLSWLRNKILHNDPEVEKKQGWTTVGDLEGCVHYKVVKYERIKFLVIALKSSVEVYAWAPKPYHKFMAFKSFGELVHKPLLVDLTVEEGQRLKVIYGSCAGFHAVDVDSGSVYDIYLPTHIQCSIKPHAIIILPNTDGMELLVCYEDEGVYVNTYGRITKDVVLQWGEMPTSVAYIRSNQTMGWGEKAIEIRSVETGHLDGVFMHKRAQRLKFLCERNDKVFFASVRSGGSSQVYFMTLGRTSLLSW

As a reminder, the IC50 is the concentration that gives 50% inhibition. Usually Tmax stands for the time at which the peak concentration occurs. For the molecule `Cc1c(C(=O)Nc2ccc3ccccc3n2)cnn1-c1ccccc1Br`, the Activity result in the data set with SW-620 [1] was “Dose-dependent effect”; in the data set with SW-620 [3], 9.43%; in data set [5] it was “Non-Toxic”; with SW-620 [11] it was 49%; in the data set on SW-620 [14], 45%; in the data set on SW-620 [16], 23.4%. Moreover, the Activity entry in [17] and in data set [21] was “Non-Toxic” in each case. For the same molecule, the inhibition entry in the data set with SW480 [2] and with HT-29 was “Dose-dependent effect” throughout. In data set [4], 194 pM corresponded to half-maximal inhibition (IC50). Further, the inhibition result (in [6]; in data set [10]; in the data set listed under Homo sapiens; in data set [18]; in [20]) was “Active” each time. Further, the “inhibition (INH)” value in the data set with Mus musculus [7] and with Mus musculus [8] was “Active” in each case. Further, the inhibition of growth at 50 µM with SW480 [9] is above 50%. Further, the result in the data set on SW-620 [12], in the data set with Mus musculus [13], in the data set with HEK293 [19] and in the data set with HEK293 [22] was Active. For the same molecule, the Tmax in data set [15] was 18 min.
